Laboratory results published in article PMC6544531 (Nature chemistry, 2019).
“Also recorded” adds a separate entry of the source.

Assays:
[1] = system: farnesylated substrates (YnF labeling) in EA.hy926 cells; assay type: cell-based, human; conditions: for mean in-cell IC50 response (YnF labeling of farnesylated substrates): 10 µM YnF, 1 h inhibitor pre-incubation + 8 h
How it was run: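 EA.hy926 endothelial cells labeled with alkyne prenyl probe alongside increasing concentrations of prenyl transferase inhibitor. Lysates were spiked with a heavy SILAC standard, a lysate dual-labeled with 13C615N4-Arg/13C615N2-Lys (R10K8) plus the same probe. Probe-labeled proteins were quantified against this standard by spike-in SILAC chemical proteomics, giving dose-response curves per farnesylated substrate.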

[2] = system: YnGG labeling of farnesylated substrates in EA.hy926 cells; assay type: cell-based, human
How it was run: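 Human EA.hy926 cells given an FTase inhibitor over a range of concentrations and labeled with YnF or YnGG in parallel. Probe incorporation was quantified proteome-wide by spike-in SILAC chemical proteomics. Changes in the YnF/YnGG incorporation ratio were compared with loss of YnF labeling across concentrations. Points are mean of n=3 ± standard deviation.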

[3] = system: EA.hy926 cells; assay: Cell toxicity observed during cell treatment; assay type: cell-based, human; conditions: data not shown
[4] = molecular target: FTase (Rattus norvegicus, UniProt Q02293+Q04631); conditions: read-out: IC50 (weak FTI); cited from earlier work
FTase, sequence (Q02293 whole entry, one chain of several): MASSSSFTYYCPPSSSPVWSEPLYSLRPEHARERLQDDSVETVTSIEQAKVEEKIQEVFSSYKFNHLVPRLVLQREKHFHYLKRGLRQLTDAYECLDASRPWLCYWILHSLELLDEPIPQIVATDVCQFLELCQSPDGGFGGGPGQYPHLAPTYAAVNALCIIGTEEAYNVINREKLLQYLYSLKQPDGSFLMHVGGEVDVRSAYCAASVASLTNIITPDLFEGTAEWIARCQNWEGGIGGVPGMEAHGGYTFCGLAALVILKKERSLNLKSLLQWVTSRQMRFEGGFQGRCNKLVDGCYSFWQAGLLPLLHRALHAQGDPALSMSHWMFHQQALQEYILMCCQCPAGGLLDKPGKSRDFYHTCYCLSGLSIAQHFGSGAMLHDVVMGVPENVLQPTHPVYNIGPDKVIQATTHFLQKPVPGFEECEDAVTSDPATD

mean in-cell IC50 response (YnF labeling of farnesylated substrates) [1]	Compound	selectivity at the whole proteome level [1]	concentration of maximum increase in YnGG labeling of KRAS ([2]; KRAS)	concentration of maximum increase in YnGG labeling of NRAS ([2]; NRAS)	concentration of maximum increase in YnGG labeling of RRAS2 ([2]; RRAS2)	impact on farnesylation (YnF labeling) ([1]; up to the highest concentration tested (10 µM))	concentration above which acute cell toxicity was evident [3]	IC50 [4]
micromolar	COC(=O)[C@H](CCSC)NC(=O)c1ccc(NC[C@@H](N)CS)cc1-c1ccccc1 [FTI-277]	excellent selectivity	–	–	–	–	–	–
low nanomolar	Cn1cncc1[C@@](N)(c1ccc(Cl)cc1)c1ccc2c(c1)c(-c1cccc(Cl)c1)cc(=O)n2C [Tipifarnib]	excellent selectivity	10 nM	5 nM	1 nM	–	–	–
–	CCCC[C@@H](C)/C=C(C)/C=C(\C)C(=O)NC1=C[C@@](O)(/C=C/C=C/C=C/C(=O)NC2=C(O)CCC2=O)[C@@H]2O[C@@H]2C1=O [Manumycin A]	–	–	–	–	no evidence that Manumycin A impacted farnesylation; also recorded: insensitive	> 10 µM	5 µM
